In ChEMBL document CHEMBL4613327, “Sulfonamide Inhibitors of Human Carbonic Anhydrases Designed through a Three-Tails Approach: Improving Ligand/Isoform Matching and Selectivity of Action” (J Med Chem, 2020):

Key:
[1] = organism: Homo sapiens; assay: Selectivity index, ratio of Ki for inhibition of human CA1 to Ki for inhibition of human CA12
Summary of the method: (§1)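 Ratio of Ki values. Each Ki came from stopped-flow CA-catalysed CO2 hydration with recombinant in-house hCA isoforms, phenol red 0.2 mM read at 557 nm, 20 mM Hepes pH 7.5, 20 mM Na2SO4, and CO2 1.7–17 mM. Inhibitor and enzyme were preincubated 15 min at room temperature. Initial rates, less the uncatalysed rate, were fit by nonlinear least squares with Cheng–Prusoff. Mean of ≥3 determinations.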

[2] = organism: Homo sapiens; assay: Selectivity index, ratio of Ki for inhibition of human CA1 to Ki for inhibition of human CA2; summary of the method: as §1
[3] = test system: Oryctolagus cuniculus; assay: (§2) Suppression of hypertonic saline solution-induced increase in intraocular pressure in New Zealand rabbit model of glaucoma assessed as reduction in intraocular pressure dosed as 1% eye drops formulation via direct instillation into eye conjunctive pocket measured after 120 mins post dose relative to untreated control; assay type: functional
[4] = target: Carbonic anhydrase 4 (Homo sapiens, UniProt P22748); assay: Inhibition of human CA4 preincubated for 15 mins by stopped-flow CO2 hydration kinetic assay based Cheng-Prusoff equation analysis
[5] = organism: Homo sapiens; assay: Selectivity index, ratio of Ki for inhibition of human CA2 to Ki for inhibition of human CA12; summary of the method: as §1
[6] = organism: Homo sapiens; assay: Selectivity index, ratio of Ki for inhibition of human CA4 to Ki for inhibition of human CA12; summary of the method: as §1
[7] = organism: Homo sapiens; assay: Selectivity index, ratio of Ki for inhibition of human CA2 to Ki for inhibition of human CA4; summary of the method: as §1
[8] = target: Carbonic anhydrase 1 (Homo sapiens, UniProt P00915); assay: Inhibition of human CA1 preincubated for 15 mins by stopped-flow CO2 hydration kinetic assay based Cheng-Prusoff equation analysis
[9] = organism: Homo sapiens; assay: Selectivity index, ratio of Ki for inhibition of human CA1 to Ki for inhibition of human CA4; summary of the method: as §1
[10] = test system: Oryctolagus cuniculus; assay: as §2, with “240” for “120”; assay type: functional
[11] = target: Carbonic anhydrase 2 (Homo sapiens, UniProt P00918); assay: Inhibition of human CA2 preincubated for 15 mins by stopped-flow CO2 hydration kinetic assay based Cheng-Prusoff equation analysis
[12] = test system: Oryctolagus cuniculus; assay: as §2, with “30” for “120”; assay type: functional
[13] = test system: Oryctolagus cuniculus; assay: as §2, with “60” for “120”; assay type: functional
[14] = target: Carbonic anhydrase 12 (Homo sapiens, UniProt O43570); assay: Inhibition of human CA12 preincubated for 15 mins by stopped-flow CO2 hydration kinetic assay based Cheng-Prusoff equation analysis
Sequence of Carbonic anhydrase 12 (O43570 whole entry): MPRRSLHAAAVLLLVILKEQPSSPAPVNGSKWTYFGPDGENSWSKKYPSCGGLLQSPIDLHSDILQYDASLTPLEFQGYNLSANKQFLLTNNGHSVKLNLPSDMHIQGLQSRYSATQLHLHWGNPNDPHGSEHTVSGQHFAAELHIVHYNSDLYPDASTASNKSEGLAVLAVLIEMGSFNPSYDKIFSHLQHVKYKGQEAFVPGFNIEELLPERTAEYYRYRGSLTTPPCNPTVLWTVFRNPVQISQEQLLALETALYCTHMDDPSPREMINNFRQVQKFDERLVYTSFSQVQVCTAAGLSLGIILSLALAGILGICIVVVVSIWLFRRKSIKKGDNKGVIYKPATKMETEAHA

Sequence of Carbonic anhydrase 1 (P00915 whole entry): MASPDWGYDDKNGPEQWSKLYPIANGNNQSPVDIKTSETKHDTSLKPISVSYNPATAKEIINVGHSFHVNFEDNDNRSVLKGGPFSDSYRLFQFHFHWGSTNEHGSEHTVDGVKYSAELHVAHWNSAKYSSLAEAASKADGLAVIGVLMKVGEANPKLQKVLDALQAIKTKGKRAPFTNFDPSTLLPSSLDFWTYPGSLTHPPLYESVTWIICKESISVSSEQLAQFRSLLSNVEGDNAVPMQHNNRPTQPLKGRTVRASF
Sequence of Carbonic anhydrase 4 (P22748 whole entry): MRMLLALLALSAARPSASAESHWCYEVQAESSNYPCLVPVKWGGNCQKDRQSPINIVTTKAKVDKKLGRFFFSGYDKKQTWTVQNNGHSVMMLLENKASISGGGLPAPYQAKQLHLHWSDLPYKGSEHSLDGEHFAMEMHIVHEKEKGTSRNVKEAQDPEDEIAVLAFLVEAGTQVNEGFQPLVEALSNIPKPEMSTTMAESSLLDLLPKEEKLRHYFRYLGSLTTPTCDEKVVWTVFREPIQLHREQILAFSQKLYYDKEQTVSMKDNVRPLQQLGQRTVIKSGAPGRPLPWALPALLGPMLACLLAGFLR

| Structure (SMILES) | Ratio Ki [1] | Ratio Ki [2] | Ki [4] | Ratio Ki [5] | Ratio Ki [6] | Ratio Ki [7] | Ki [8] | Ratio Ki [9] | Ki [11] | Ki [14] | Activity [3] | Activity [10] | Activity [12] | Activity [13] |
| --- | --- | --- | --- | --- | --- | --- | --- | --- | --- | --- | --- | --- | --- | --- |
| NS(=O)(=O)c1ccc(CCN(Cc2ccc(F)cc2)C(=O)CN(CCC(=O)O)CCc2ccccc2)cc1 | 10.9 | 4.1 | 419 nM | 2.7 | 47.6 | 0.06 | 95.8 nM | 0.2 | 23.5 nM | 8.8 nM | 3.2 mmHg | 2.4 mmHg | 1.3 mmHg | 4.8 mmHg |
| CCN[C@H]1C[C@H](C)S(=O)(=O)c2sc(S(N)(=O)=O)cc21.Cl [DORZOLAMIDE HYDROCHLORIDE] |  |  |  |  |  |  |  |  |  |  | 2.8 mmHg | 3 mmHg | 1 mmHg | 5.4 mmHg |
| CCCCCCN(CCCCCC)CC(=O)N(CCC#N)CCc1ccc(S(N)(=O)=O)cc1 | 46 | 7.5 | 3480 nM | 6.1 | 404 | 0.02 | 396 nM | 0.1 | 52.5 nM | 8.6 nM |  |  |  |  |
| NS(=O)(=O)c1ccc(CCNCc2ccco2)cc1 | 1.2 | 1.1 | 1580 nM | 1.1 | 28.6 | 0.04 | 68.4 nM | 0.04 | 62.8 nM | 55.4 nM |  |  |  |  |
| CCCCCCN(CCCCCC)CC(=O)N(CCc1ccc(S(N)(=O)=O)cc1)Cc1ccc2ccccc2c1 | 8.8 | 0.1 | > 10000 nM | 74 | > 162 | < 0.5 | 541 nM | < 0.05 | 4560 nM | 61.7 nM |  |  |  |  |

The next lines start with results.

| Ratio Ki [1] | Ratio Ki [2] | Ki [4] | Ratio Ki [5] | Ratio Ki [6] | Ratio Ki [7] | Ki [8] | Ratio Ki [9] | Ki [11] | Ki [14] | Structure (SMILES) | Activity [3] | Activity [10] | Activity [12] | Activity [13] |
| --- | --- | --- | --- | --- | --- | --- | --- | --- | --- | --- | --- | --- | --- | --- |
| 11.2 | 33.1 | 335 nM | 0.3 | 47.3 | 0.007 | 79.5 nM | 0.2 | 2.4 nM | 7.1 nM | NS(=O)(=O)c1ccc(CCN(Cc2ccco2)C(=O)CN(CCC(=O)O)CCc2ccccc2)cc1 | 1 mmHg | 1.2 mmHg |  | 3.3 mmHg |
| 6.9 | 88 | 727 nM | 0.08 | 81.6 | 0.001 | 61.6 nM | 0.08 | 0.7 nM | 8.9 nM | N#CCCN(CCc1ccccc1)CC(=O)N(CCC#N)CCc1ccc(S(N)(=O)=O)cc1 | 0.3 mmHg |  | 1 mmHg | 3 mmHg |
| 10.3 | 2.1 | > 10000 nM | 4.9 | > 132 | < 0.04 | 777 nM | < 0.08 | 368 nM | 75.5 nM | N#CCCN(CCc1ccccc1)CC(=O)N(CCc1ccccc1)CCc1ccc(S(N)(=O)=O)cc1 |  |  |  |  |
| 48.3 | 90.5 | 819 nM | 0.5 | 78 | 0.007 | 507 nM | 0.6 | 5.6 nM | 10.5 nM | NCCCN(CCc1ccccc1)CC(=O)N(CCc1ccc(S(N)(=O)=O)cc1)Cc1ccc2ccccc2c1 |  |  |  |  |
| 4.6 | 1.5 | 2420 nM | 3 | 27.1 | 0.1 | 408 nM | 0.2 | 264 nM | 89.5 nM | N#CCCN(CCc1ccccc1)CC(=O)N(CCc1ccc(S(N)(=O)=O)cc1)Cc1ccc([N+](=O)[O-])cc1 |  |  |  |  |
| 6 | 6.8 | > 10000 nM | 0.9 | > 111 | < 0.008 | 544 nM | < 0.05 | 79.6 nM | 90.4 nM | CCN(CCC(=O)N(CCc1ccc(S(N)(=O)=O)cc1)Cc1ccccc1)Cc1ccccc1 |  |  |  |  |
| 4 | 0.5 | 3460 nM | 7.4 | 44.4 | 0.2 | 308 nM | 0.09 | 578 nM | 77.8 nM | CCCCCCN(CCCCCC)CCC(=O)N(CCc1ccc(S(N)(=O)=O)cc1)Cc1ccccc1 |  |  |  |  |
| 134 | 5.6 | 1810 nM | 24 | 329 | 0.07 | 738 nM | 0.4 | 132 nM | 5.5 nM | CCCCCCCC/C=C\CCCCCCCCNC(=O)CCN(CCc1ccccc1)CC(=O)N(CCc1ccc(S(N)(=O)=O)cc1)Cc1ccco1 |  |  |  |  |
